How the values were obtained:
[1] = melting temperature; fluorescence melt of hairpins on a sequencing array, two-state fit, raised by 9.35 °C to match UV melts; settings: sodium 0.088 M
Outline: (§1)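 Two-state fits, bootstrapped, provided melting temperature and folding enthalpy from Cy3 fluorescence normalised to pre-quench Cy3 and to control constructs. Library hairpins with annealed Cy3 and quencher oligos were imaged on a sequenced MiSeq flow cell in 50 mM Na-HEPES pH 8.0, 25 mM NaCl, at 2.5 °C intervals up to 60 °C. Four replicates were combined with inverse-variance weighting. A 9.35 °C upward shift was applied to fitted temperatures to match UV melts.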

[2] = folding enthalpy; higher = less favourable; fluorescence melt of hairpins on a sequencing array, two-state fit; settings: sodium 0.088 M
Outline: as §1

Sequence | Tm [1] | folding enthalpy [2]
GTACGGCGAAAGCCCTAC (((.(((....))).))) | 35.9 °C | -12.5 kcal/mol
GTACGGCGAAAGCCTAC (((.(((....)))))) | 44.4 °C | -14.9 kcal/mol
GTACGGGAAACCGTAC ((((((....)))))) | 63.2 °C | -27.9 kcal/mol
GTACGGGGAAACTCGTGC (.(((.(....).))).) | 39.6 °C | -27.5 kcal/mol
GTACGTGAAAACGTAC ((((((....)))))) | 59.5 °C | -37 kcal/mol
GTACTAGCGAAAGCTTAC (((..(((....)))))) | 28.2 °C | -9.73 kcal/mol
GTACTCCGAAAGGACTAC (((.(((....))).))) | 33.2 °C | -14.1 kcal/mol
GTACTCGAAAGAGCGTAC ((((((....)))..))) | 28.5 °C | -10.7 kcal/mol
GTACTCTCGAAAGAGTAC (((..(((....)))))) | 52.5 °C | -36.9 kcal/mol
GTACTGGGAAACCAGTAC (((((((....))))))) | 58.5 °C | -36.9 kcal/mol
GTACTGGGAAACCGGTAC ((((.((....)).)))) | 50.1 °C | -35.3 kcal/mol
GTACTTGCGAAAGCATAC (((..(((....)))))) | 30.2 °C | -9 kcal/mol
GTAGAAACGAAAGTTTAC (((..(((....)))))) | 27.4 °C | -15.8 kcal/mol
GTAGAAGGAAACTTCTAC (((((((....))))))) | 51.4 °C | -40 kcal/mol
GTAGACGAAAGTCAATAC ((((((....)))..))) | 27.6 °C | -13.5 kcal/mol
GTAGACGAAAGTCATAC ((((((....))).))) | 39.9 °C | -12.8 kcal/mol
GTAGACGAAAGTCCCTAC ((((((....)))..))) | 19.7 °C | -7.5 kcal/mol
GTAGACGAAAGTCGCTAC ((((((....)))..))) | 40.5 °C | -10.8 kcal/mol
GTAGACGAAAGTCTTAC ((((((....))).))) | 38.6 °C | -14.6 kcal/mol

Sequence | Tm [1] | folding enthalpy [2]
GTAGAGGGAAACCTCCAC ((.((((....)))).)) | 31.2 °C | -16.7 kcal/mol
GTAGATGGAAACATCTGC (.(((((....))))).) | 45.6 °C | -20.8 kcal/mol
GTAGCACGAAAGTGATAC (((.(((....))).))) | 58.4 °C | -39 kcal/mol
GTAGCACGAAAGTGTAC (((.(((....)))))) | 40.4 °C | -14.2 kcal/mol
GTAGCGCGAAAGCGTAC (((.(((....)))))) | 44 °C | -10.8 kcal/mol
GTAGGAGCGAAAGCTTAC (((..(((....)))))) | 31.2 °C | -11.2 kcal/mol
GTAGGCGAAAGCCAGTAC ((((((....)))..))) | 27.4 °C | -8.17 kcal/mol
GTAGGCGAAAGCCTCTAC ((((((....)))..))) | 36.4 °C | -8.87 kcal/mol
GTAGGCGGAAACGCTTAC (((.(((....))).))) | 48.2 °C | -23.1 kcal/mol
GTAGGGCGAAAGCCTAC (((.(((....)))))) | 51.8 °C | -14.1 kcal/mol
GTAGGGGGAAACCCTTGC (.(.(((....))).).) | 31.9 °C | -13.2 kcal/mol
GTAGGGGGAAACTCCTAC (((((.(....).))))) | 47.2 °C | -28.5 kcal/mol
GTAGGTCGAAAGACGTAC (((.(((....))).))) | 51.7 °C | -36.2 kcal/mol
GTAGGTGCGAAAGCATAC (((..(((....)))))) | 31.1 °C | -8.27 kcal/mol
GTAGGTGGAAACACTTGC (.(.(((....))).).) | 31.7 °C | -14.3 kcal/mol
GTAGGTGGAAACGCTTAC (((.(.(....).).))) | 31.4 °C | -23 kcal/mol
GTAGGTGGAAACGTCTAC ((((..(....)..)))) | 28.8 °C | -16.8 kcal/mol
GTAGTAGAAATACTAC ((((((....)))))) | 43.1 °C | -26.1 kcal/mol
GTAGTCCCGAAAGGGTAC (((..(((....)))))) | 31.5 °C | -10.8 kcal/mol

From the array DNA melting data of Ke et al. (doi:10.1101/2024.01.08.574731)
